Test results as given in paper PMC2266580 (The Journal of General Physiology, 2005).
Where a chain is given by its changes, count along the chain named. “And” between values parts separate entries of the source, which are not always exact repeats. Identical values can stand only once.

Experiments:
Type in all cases: biochemical
[1] = biological target: T1, Kir6.2/ΔC26/G334R channel (slow burst exit gating patches) (Homo sapiens, UniProt Q14654, G334R); conditions: 50 μM protamine
T1 sequence (Q14654 1-364 G334R limits assumed): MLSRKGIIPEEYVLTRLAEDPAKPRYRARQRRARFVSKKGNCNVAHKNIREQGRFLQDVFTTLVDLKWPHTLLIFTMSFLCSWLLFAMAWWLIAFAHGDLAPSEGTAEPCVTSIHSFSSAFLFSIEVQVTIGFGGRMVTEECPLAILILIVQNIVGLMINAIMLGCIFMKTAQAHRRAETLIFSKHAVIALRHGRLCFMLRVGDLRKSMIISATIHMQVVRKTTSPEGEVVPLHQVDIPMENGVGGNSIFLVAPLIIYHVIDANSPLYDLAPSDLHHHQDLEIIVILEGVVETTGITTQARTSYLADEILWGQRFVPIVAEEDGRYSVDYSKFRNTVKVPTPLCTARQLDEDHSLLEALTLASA
Method in brief: (§1)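 Channels expressed in Xenopus oocytes: SUR1 plus Kir6.2 for line 1, Kir6.2ΔC26/G334R for line 2. Inside-out patches were held at −80 mV. Pipette contained (mM) 150 KCl, 10 NaCl, 1 CaCl2, 10 EGTA, 10 HEPES, pH 7.4. […] Signals filtered at 4 kHz, sampled at 20 kHz. Half-amplitude event detection, missed-event-corrected duration histogram fits, n = 5, mean ± SEM.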

[2] = biological target: wild-type SUR1/Kir6.2 channel (Homo sapiens, UniProt Q14654); conditions: 50 μM protamine
Method in brief: as §1

[3] = biological target: T2, Kir6.2ΔC26 G334 (wild type) channel (Homo sapiens, UniProt Q14654); assay: ATP inhibition of wild-type
T2 sequence (Q14654 1-364 limits assumed): T1 sequence (Q14654 1-364 G334R limits assumed) with R334G

[4] = biological target: Kir6.2ΔC26 334F channel; assay: ATP inhibition of 334F channels, inside-out patch; conditions: read-out: Ki,ATP, Xenopus oocytes, without SUR, −80 mV
[5] = biological target: Kir6.2ΔC26 333K channel; assay: ATP inhibition of 333K channels, inside-out patch; conditions: read-out: Ki,ATP, Xenopus oocytes, without SUR, n = 6
[6] = biological target: Kir6.2ΔC26 334E channel; assay: ATP inhibition of 334E channels, inside-out patch; conditions: read-out: Ki,ATP, Xenopus oocytes, without SUR, −80 mV
[7] = biological target: Kir6.2ΔC26 334A channel; assay: ATP inhibition of 334A channels, inside-out patch; conditions: read-out: Ki,ATP, Xenopus oocytes, without SUR, −80 mV

Sequence of wild-type SUR1/Kir6.2 channel (Q14654 whole entry): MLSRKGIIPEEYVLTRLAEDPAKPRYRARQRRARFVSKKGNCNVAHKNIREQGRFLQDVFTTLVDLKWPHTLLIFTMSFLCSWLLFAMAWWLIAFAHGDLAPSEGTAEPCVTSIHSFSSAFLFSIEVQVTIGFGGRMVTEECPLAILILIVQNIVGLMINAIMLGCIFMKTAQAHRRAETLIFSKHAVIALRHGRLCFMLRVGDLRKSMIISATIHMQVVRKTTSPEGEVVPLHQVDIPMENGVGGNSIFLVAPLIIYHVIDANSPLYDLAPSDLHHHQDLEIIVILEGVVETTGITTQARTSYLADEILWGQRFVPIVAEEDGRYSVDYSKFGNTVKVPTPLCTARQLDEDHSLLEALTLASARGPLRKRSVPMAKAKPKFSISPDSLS
Sequence of wild-type SUR1/Kir6.2 channel (Q09428 whole entry partner): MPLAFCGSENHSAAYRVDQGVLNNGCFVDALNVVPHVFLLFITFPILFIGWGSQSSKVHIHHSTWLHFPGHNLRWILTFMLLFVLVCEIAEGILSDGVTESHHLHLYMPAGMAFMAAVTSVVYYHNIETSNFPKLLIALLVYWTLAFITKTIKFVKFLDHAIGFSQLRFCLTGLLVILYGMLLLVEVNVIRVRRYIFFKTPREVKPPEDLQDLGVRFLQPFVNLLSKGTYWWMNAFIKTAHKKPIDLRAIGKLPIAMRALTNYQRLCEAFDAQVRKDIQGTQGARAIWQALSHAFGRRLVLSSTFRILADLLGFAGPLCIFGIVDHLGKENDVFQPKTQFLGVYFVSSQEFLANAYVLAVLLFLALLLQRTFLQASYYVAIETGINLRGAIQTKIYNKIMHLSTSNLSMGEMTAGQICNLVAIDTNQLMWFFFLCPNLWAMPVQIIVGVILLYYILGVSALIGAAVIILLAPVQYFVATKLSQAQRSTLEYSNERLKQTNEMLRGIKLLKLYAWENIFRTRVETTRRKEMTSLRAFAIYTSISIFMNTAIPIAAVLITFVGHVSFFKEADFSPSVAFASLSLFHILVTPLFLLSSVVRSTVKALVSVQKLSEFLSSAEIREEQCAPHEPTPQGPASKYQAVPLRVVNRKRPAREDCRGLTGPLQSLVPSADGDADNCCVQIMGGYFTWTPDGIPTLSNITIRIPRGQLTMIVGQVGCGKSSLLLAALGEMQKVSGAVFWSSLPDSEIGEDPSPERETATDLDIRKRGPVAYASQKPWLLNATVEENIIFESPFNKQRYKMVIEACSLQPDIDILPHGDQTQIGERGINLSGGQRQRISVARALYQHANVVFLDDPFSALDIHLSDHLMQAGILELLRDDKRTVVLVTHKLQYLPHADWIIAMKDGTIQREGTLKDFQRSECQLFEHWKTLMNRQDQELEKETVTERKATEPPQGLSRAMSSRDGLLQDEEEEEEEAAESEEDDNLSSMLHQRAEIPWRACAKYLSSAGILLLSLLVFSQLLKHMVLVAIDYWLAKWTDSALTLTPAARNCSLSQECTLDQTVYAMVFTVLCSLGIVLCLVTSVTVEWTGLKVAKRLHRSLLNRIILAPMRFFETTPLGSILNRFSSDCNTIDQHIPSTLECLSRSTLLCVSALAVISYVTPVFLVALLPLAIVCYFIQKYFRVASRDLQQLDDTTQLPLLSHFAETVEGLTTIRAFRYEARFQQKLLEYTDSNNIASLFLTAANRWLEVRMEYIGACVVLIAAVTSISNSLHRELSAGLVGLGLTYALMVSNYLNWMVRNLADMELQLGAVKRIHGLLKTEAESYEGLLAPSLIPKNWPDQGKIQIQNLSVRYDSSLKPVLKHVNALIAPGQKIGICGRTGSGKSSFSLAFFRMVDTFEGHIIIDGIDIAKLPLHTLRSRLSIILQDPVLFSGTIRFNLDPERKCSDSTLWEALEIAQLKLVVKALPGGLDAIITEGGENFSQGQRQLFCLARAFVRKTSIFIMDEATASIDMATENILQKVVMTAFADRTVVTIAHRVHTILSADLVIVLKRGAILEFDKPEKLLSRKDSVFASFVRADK

| inhibition of channel activity ([3]; 10 mM ATP) | slope factor αH of Hill fit of ATP inhibition ([3]; wild-type channel, αH free variable) | Ki [4] | Ki [5] [µM] | Ki [6] [µM] | Ki [7] [µM] | Compound | mean open time after protamine ([1]; absence of ATP, n = 5, before protamine 1.9 ± 0.2 ms) [ms] | mean burst time after protamine ([1]; absence of ATP, n = 5, before protamine 80.3 ± 10.7 ms) [ms] | effect on slowed gating from the burst ([1]; all 12 patches) | mean open time after protamine ([2]; absence of ATP, before protamine 2.1 ± 0.2 ms) [ms] | mean burst time after protamine ([2]; absence of ATP, before protamine 48.0 ± 7.4 ms) [ms] | effect on gating from the burst ([2]; cytoplasmic face, all six patches) |
| --- | --- | --- | --- | --- | --- | --- | --- | --- | --- | --- | --- | --- |
|  |  |  |  |  |  | protamine | 1.1 ± 0.2 | 2.6 ± 1.8 | fully restore the fast gating from the burst | 1.0 ± 0.2 | 2.6 ± 0.9 | dramatically speeded gating from the burst |
| complete inhibition | 1.0 ± 0.1 | 3000 µM and 3100 µM | 2200 ± 300 | 5900 ± 20 | 2100 ± 50 | Nc1ncnc2c1ncn2[C@@H]1O[C@H](COP(=O)(O)OP(=O)([O-])OP(=O)([O-])O)[C@@H](O)[C@H]1O.[Mg+2] [ATP] |  |  |  |  |  |  |
